Reference: publication PMC3794474 (Journal of medicinal chemistry, 2011)
Where two headings read alike, the source gives them in different places.

Legend:
tadpole [1] = assay: Tadpole loss of swimming reflex; format: in vivo; settings: ± SEM, None = all animals had a swimming response at 10 µM of the test compound
[2] = target: T1, rat α1β2γ2L type GABAA receptors expressed in Xenopus laevis oocytes (Rattus norvegicus, UniProt P62813+P63138); format: cell-based; settings: 2 µM GABA; for oocyte electrophysiology, ratio of currents in presence/absence of compound: ± SEM, N ≥ 4; for Potentiation, steroids 1 and 6a directly compared on the same oocyte (Figure 4): 1 and 10 µM compound, 6 to 7 oocytes
Outline: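 Rat α1β2γ2L GABAA receptors expressed in Xenopus oocytes with whole-cell recording. Currents with test compound plus 2 µM GABA were expressed as a ratio to 2 µM GABA alone, with at least four oocytes per compound. Direct gating used 10 µM compound without GABA, given as a ratio to the 2 µM GABA current. In the within-oocyte comparison, 1 or 10 µM compound was co-applied with 2 µM GABA and averaged over 6–7 oocytes.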

tadpole [3] = assay: Tadpole loss of righting reflex; format: in vivo; settings: read-out: Tadpole LRR EC50; ± SEM, N = 10 or more animals at each of five or more concentrations
[4] = target: picrotoxin binding site on GABAA receptors; settings: read-out: IC50, inhibition of [35S]-TBPS binding; ± SEM; cited from earlier work
[5] = target: T1, rat α1β2γ2L type GABAA receptors expressed in Xenopus laevis oocytes; settings: 2 µM GABA, ± SEM, cited from earlier work
tadpole [6] = settings: read-out: Tadpole LRR EC50; ± SEM; cited from earlier work
tadpole [7] = settings: read-out: Tadpole LSR EC50; ± SEM; None = all animals had a swimming response at 10 µM of the test compound; cited from earlier work
BALB/C mice = assay: Anesthesia; format: in vivo, mouse; settings: tail vein injection

(3α,5α)-3-Hydroxy-11-oxopregnan-21-carbonitrile [Compound 5c]
Tadpole LSR EC50 (tadpole [1]): None | oocyte electrophysiology, ratio of currents in presence/absence of compound ([2]; 0.1 µM compound): 0.91 ± 0.03 | oocyte electrophysiology, ratio of currents in presence/absence of compound ([2]; 1 µM compound): 1.13 ± 0.08 | oocyte electrophysiology, ratio of currents in presence/absence of compound ([2]; 10 µM compound): 4.67 ± 0.14 | EC50 (tadpole [3]): 3.58 ± 1.59 µM

CC(=O)C1=CC[C@H]2[C@@H]3CC[C@H]4C[C@H](O)CC[C@]4(C)[C@H]3C(=O)C[C@]12C [Compound 2, (3α,5α)-3-hydroxypregn-16-ene-11,20-dione]
IC50 [4]: 2.22 µM | oocyte electrophysiology, ratio of currents in presence/absence of compound ([5]; 0.1 µM compound): 0.94 ± 0.04 | oocyte electrophysiology, ratio of currents in presence/absence of compound ([5]; 1 µM compound): 0.97 ± 0.05 | oocyte electrophysiology, ratio of currents in presence/absence of compound ([5]; 10 µM compound): 1.87 ± 0.14 | EC50 (tadpole [6]): > 10 µM

C[C@]12CC[C@@H](O)C[C@@H]1CC[C@@H]1[C@@H]2C(=O)C[C@]2(C)C(C=O)=CC[C@@H]12 [Compound 5a, (3α,5α)-3-Hydroxy-11-oxoandrost-16-ene-17-carboxaldehyde]
Tadpole LSR EC50 (tadpole [1]): None | EC50 (tadpole [3]): ~3 µM

CC(=O)[C@H]1CC[C@H]2[C@@H]3CC[C@H]4C[C@H](O)CC[C@]4(C)[C@H]3C(=O)C[C@]12C [Compound 1, (3α,5α)-3-hydroxypregnane-11,20-dione]
EC50 (tadpole [7]): 5.48 ± 0.11 µM | Anesthetic effect in mice (BALB/C mice; 8 mg/kg, 22.5% 2-hydroxypropyl-β-cyclodextrin): very brief anesthesia | Onset of loss of righting reflex (BALB/C mice; mice, 16 mg/kg): immediate loss of righting reflex | Recovery period from initial return of leg movement to righting and walking (BALB/C mice; mice, 16 mg/kg): 1 to 2 min | Potentiation, steroids 1 and 6a directly compared on the same oocyte (Figure 4) [2]: potentiate to the same level | EC50 (tadpole [6]): 1.12 ± 0.14 µM

C[C@]12CC[C@@H](O)C[C@@H]1CC[C@H]1[C@@H]3CC[C@H](C=O)[C@@]3(C)CC(=O)[C@@H]12 [Compound 5b, (3α,5α,17β)-3-Hydroxy-11-oxoandrostane-17-carboxaldehyde]
Tadpole LSR EC50 (tadpole [1]): None

C[C@]12CC[C@@H](O)C[C@@H]1CC[C@@H]1[C@@H]2C(=O)C[C@]2(C)/C(=C\C#N)CC[C@@H]12 [Compound 6a, [3α,5α,17(20)Z]-3-Hydroxy-11-oxopregn-17(20)-ene-21-nitrile]
Time to loss of movement and righting reflex (onset) (BALB/C mice; mice, 8 mg/kg): 10 to 25 s | Onset of loss of righting reflex (BALB/C mice; mice, 16 mg/kg): immediate loss of righting reflex | Potentiation, steroids 1 and 6a directly compared on the same oocyte (Figure 4) [2]: potentiate to the same level

C/C(C#N)=C1\CC[C@H]2[C@@H]3CC[C@H]4C[C@H](O)CC[C@]4(C)[C@H]3C(=O)C[C@]12C [Compound 6c, [3α,5α,17(20)Z]-3-Hydroxy-11-oxopregn-17(20)-ene-20-carbonitrile]
EC50 (tadpole [1]; read-out: Tadpole LSR EC50): < 10 µM
